Calls of active or inactive are those of the source. The calls are words filed in the database; no cut-off is given here.
Tests used:
Staphylococcus aureus [1] = test: Antibacterial activity against MRSA Staphylococcus aureus 134/93 by agar diffusion assay; format: functional
In short: (§1)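 Test bacteria at 10^6 CFU/ml were suspended in melted nutrient agar and poured into Petri dishes. 9 mm wells were cut and each filled with 50 µl of a 0.2 mM compound solution. Inhibition zones were read after 18 h at 37 °C. Growth of colonies inside the zone was flagged.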

Staphylococcus aureus [2] = test: Antibacterial activity against wild type Staphylococcus aureus SG 511 by agar diffusion assay; format: functional; in short: as §1
Pseudomonas aeruginosa = test: Antibacterial activity against PSE1 beta-lactamase Pseudomonas aeruginosa IV-3-13 by agar diffusion assay; format: functional; in short: as §1
Escherichia coli [3] = test: Antibacterial activity against Escherichia coli ATCC 33475 by agar diffusion assay; format: functional; in short: as §1
Mycobacterium = test: Antibacterial activity against wild type Mycobacterium vaccae IMET10670 by agar diffusion assay; format: functional, Mycolicibacterium vaccae; in short: as §1
Escherichia coli [4] = test: Antibacterial activity against TEM1 beta-lactamase Escherichia coli IV-3-2 by agar diffusion assay; format: functional; in short: as §1
Enterococcus faecalis = test: Antibacterial activity against VRE Enterococcus faecalis 1528 by agar diffusion assay; format: functional; in short: as §1
Klebsiella pneumoniae = test: Antibacterial activity against Klebsiella pneumoniae ATCC 8308 by agar diffusion assay; format: functional; in short: as §1
Escherichia coli [5] = test: Antibacterial activity against wild type Escherichia coli DC0 by agar diffusion assay; format: functional; in short: as §1
Candida albicans = test: Antifungal activity against Candida albicans BMSY 212 by agar diffusion assay; format: functional
In short: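 Agar-well diffusion: Candida albicans at 10^6 CFU/ml was seeded in melted nutrient agar and poured into plates. Compound was loaded as 50 µl of a 0.2 mM solution into 9 mm holes. Plates were incubated at 30 °C and the inhibition zones recorded.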

Enterobacter cloacae = test: Antibacterial activity against ampC beta-lactamase Enterobacter cloacae P99 by agar diffusion assay; format: functional
Escherichia coli [6] = test: Antibacterial activity against Escherichia coli X580 by agar diffusion assay; format: functional; in short: as §1
Salmonella enterica = test: Antibacterial activity against Salmonella enterica ATCC 13311 by agar diffusion assay; format: functional; in short: as §1
[7] = system: Beta-lactamase (Bacillus cereus); test: Inhibition of Bacillus cereus penicillinase

Row | inhibition [7] | Compound | inhibition zone (IZ) (Staphylococcus aureus [1]) | inhibition zone (IZ) (Staphylococcus aureus [2]) | inhibition zone (IZ) (Pseudomonas aeruginosa) | inhibition zone (IZ) (Escherichia coli [3]) | inhibition zone (IZ) (Mycobacterium) | inhibition zone (IZ) (Escherichia coli [4]) | inhibition zone (IZ) (Enterococcus faecalis) | inhibition zone (IZ) (Klebsiella pneumoniae) | inhibition zone (IZ) (Escherichia coli [5]) | inhibition zone (IZ) (Candida albicans) | inhibition zone (IZ) (Enterobacter cloacae) | inhibition zone (IZ) (Escherichia coli [6]) | inhibition zone (IZ) (Salmonella enterica)
1 |  | O=C(Cc1ccccc1)NCC(=O)N1O[C@H](C(=O)O)C[C@@H]1C(=O)O | 0 mm | 0 mm | 0 mm | 0 mm | 0 mm | 0 mm | 0 mm | 0 mm | 0 mm | 0 mm | 0 mm | 26 mm | 0 mm
2 |  | C[C@@H](NC(=O)Cc1ccccc1)C(=O)N1O[C@H](C(=O)O)C[C@@H]1C(=O)O |  |  |  | 0 mm |  |  |  | 0 mm |  |  |  | 25 mm | 0 mm
3 | inactive | C[C@H](NC(=O)Cc1ccccc1)C(=O)N1O[C@H](C(=O)O)C[C@@H]1C(=O)O |  |  |  | 0 mm |  |  |  | 0 mm |  |  |  | 20 mm | 0 mm
4 |  | CO/N=C(\C(=O)N[C@@H]1C(=O)N2C(C(=O)O)=C(COC(C)=O)CS[C@H]12)c1csc(N)n1 [CEFOTAXIME] | 0 mm | 26 mm |  |  | 0 mm | 28 mm | 22 mm |  | 21 mm |  | 0 mm |  | 
5 |  | O=C(O)c1cn(C2CC2)c2cc(N3CCNCC3)c(F)cc2c1=O [CIPROFLOXACIN] | 0 mm | 29 mm | 35 mm |  | 38 mm | 27 mm | 24 mm |  |  |  |  |  | 
6 |  | N[C@@H](C(=O)N[C@@H]1C(=O)N2C(C(=O)O)=C(Cl)CC[C@H]12)c1ccccc1 [LORACARBEF ANHYDROUS] | 0 mm | 28 mm | 0 mm |  | 0 mm | 23 mm | 0 mm |  | 24 mm |  | 0 mm |  | 
7 |  | CC1(C)S[C@@H]2[C@H](NC(=O)Cc3ccccc3)C(=O)N2[C@H]1C(=O)O [PENICILLIN G] |  |  |  | 23 mm |  |  |  | 12 mm |  |  |  | 54 mm | 37 mm
